Source: PMC6875695 (Journal of controlled release : official journal of the …, 2019)

Columns and labels:
HIV-1ADA = assay: EC50 assay in MDM, HIV-1 RT activity; type: cell-based; settings: Human immunodeficiency virus 1, 240 h
How it was run: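 Human monocytes differentiated to macrophages with MCSF (1000 U/mL) for 7 days, then seeded at 0.15 × 10^6 cells/well and kept at 37 °C, 5% CO2. Cells were pretreated 2 h with test compound (0.1–1000 nM) and challenged with HIV-1ADA at MOI 0.1 for 4 h. After a PBS wash they were re-fed drug-containing medium at the same concentrations. Supernatant RT activity was read 10 days post-challenge.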

HIV-1NL4–3-eGFP = assay: EC50 assay in CEM-CD4+ T-cells, HIV-1 RT activity; type: cell-based; settings: Human immunodeficiency virus 1, T-cell, 240 h
HIV-1 = settings: no reference given; cited from earlier work

SMILES: Cc1cc(/C=C/C#N)cc(C)c1Nc1ccnc(Nc2ccc(C#N)cc2)n1 [RPV, rilpivirine]
- EC50 (HIV-1ADA): 1.9 nM
- EC50 (HIV-1NL4–3-eGFP): 0.8 nM
- protein-adjusted 90% inhibitory concentration (PA-IC90) (HIV-1): 0.012 µg/mL
